Reference: ChEMBL document CHEMBL5257157, “Biological evaluation of novel amidino substituted coumarin-benzazole hybrids as promising therapeutic agents” (RSC Med Chem, 2023)

Key:
[1] = Cytotoxicity against human HEL 299 cells assessed as inhibition of cell growth incubated for 72 hrs by CellTiter96 Aqueous One Solution cell proliferation assay; type: toxicity, cell-based
[2] = test system: Huh-7; assay: Cytotoxicity against human Huh-7 cells assessed as inhibition of cell growth incubated for 72 hrs by CellTiter96 Aqueous One Solution cell proliferation assay; type: functional
[3] = Cytotoxicity against dog MDCK cells assessed as inhibition of cell growth incubated for 72 hrs by CellTiter96 Aqueous One Solution cell proliferation assay; type: toxicity, cell-based, Canis lupus familiaris
[4] = test system: Human coronavirus 229E; assay: Antiviral activity against HCoV-229E infected in human HEL 299 cells assessed as inhibition of virus-induced cytopathogenic effect incubated for 3 to 7 days by MTS assay; type: functional, organism-based
[5] = test system: Human coronavirus OC43; assay: Antiviral activity against HCoV-OC43 infected in human HEL 299 cells assessed as inhibition of virus-induced cytopathogenic effect incubated for 3 to 7 days by MTS assay; type: functional, organism-based; conditions: Betacoronavirus 1, HEL 299
[6] = Antiviral activity against HCoV-NL63 infected in human Huh-7 cells assessed as inhibition of virus-induced cytopathogenic effect incubated for 3 to 7 days by MTS assay; type: functional, cell-based; conditions: Human coronavirus NL63, Huh-7
[7] = test system: Influenza A virus; assay: Antiviral activity against influenza virus H1N1 infected in dog MDCK cells assessed as inhibition of virus-induced cytopathogenic effect incubated for 3 to 7 days by MTS assay; type: functional, organism-based
[8] = test system: Influenza A virus; assay: Antiviral activity against influenza virus H3N2 infected in dog MDCK cells assessed as inhibition of virus-induced cytopathogenic effect incubated for 3 to 7 days by MTS assay; type: functional, organism-based
[9] = test system: Influenza B virus; assay: Antiviral activity against influenza B virus infected in dog MDCK cells assessed as inhibition of virus-induced cytopathogenic effect incubated for 3 to 7 days by MTS assay; type: functional, organism-based
[10] = test system: Respiratory syncytial virus; assay: Antiviral activity against RSV infected in human HEL 299 cells assessed as inhibition of virus-induced cytopathogenic effect incubated for 3 to 7 days by MTS assay; type: functional, organism-based
[11] = test system: Human alphaherpesvirus 1; assay: Antiviral activity against HSV-1 KOS infected in human HEL 299 cells assessed as inhibition of virus-induced cytopathogenic effect incubated for 3 to 7 days by MTS assay; type: functional, organism-based; conditions: Human alphaherpesvirus 1, KOS
[12] = test system: Yellow fever virus; assay: Antiviral activity against Yellow fever virus 17D infected in human Huh-7 cells assessed as inhibition of virus-induced cytopathogenic effect incubated for 3 to 7 days by MTS assay; type: functional, organism-based
[13] = test system: Zika virus; assay: Antiviral activity against Zika virus Mr776 infected in human Huh-7 cells assessed as inhibition of virus-induced cytopathogenic effect incubated for 3 to 7 days by MTS assay; type: functional, organism-based; conditions: Mr776, Huh-7
[14] = test system: Sindbis virus; assay: Antiviral activity against Sindbis virus infected in human Huh-7 cells assessed as inhibition of virus-induced cytopathogenic effect incubated for 3 to 7 days by MTS assay; type: functional, organism-based
[15] = Antioxidant activity assessed as ABTS radical scavenging activity incubated for 5 mins by absorbance based microplate reader analysis; type: functional
How it was run: (§1)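 Pure compounds tested in three colorimetric antioxidant assays, each run alongside the reference BHT. […] ABTS: direct reaction with ABTS•+ radical cation, reported as IC50. DPPH: scavenging of the stable DPPH radical by proton or electron donation, reported as IC50. FRAP: reducing power, expressed as mmolFe2+/mmolC.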

[16] = Antioxidant activity assessed as DPPH radical scavenging activity incubated for 5 mins by absorbance based microplate reader analysis; type: functional; how it was run: as §1
[17] = Antioxidant activity assessed as reduction of Fe3+ complex to Fe2+ analogue by measuring mmolFe2+/mmolc by FRAP assay; type: functional; how it was run: as §1
[18] = test system: LN-229; assay: Antiproliferative activity against human LN-229 cells assessed as inhibition of cell growth incubated for 72 hrs by CellTiter96 Aqueous One Solution cell proliferation assay; type: functional, cell-based; conditions: LN-229, 72 h
[19] = test system: CAPAN-1; assay: Antiproliferative activity against human CAPAN-1 cells assessed as inhibition of cell growth incubated for 72 hrs by CellTiter96 Aqueous One Solution cell proliferation assay; type: functional, cell-based; conditions: CAPAN-1, 72 h
[20] = test system: NCI-H460; assay: Antiproliferative activity against human NCI-H460 cells assessed as inhibition of cell growth incubated for 72 hrs by CellTiter96 Aqueous One Solution cell proliferation assay; type: functional, cell-based; conditions: NCI-H460, 72 h
[21] = Antiproliferative activity against human DND41 cells assessed as inhibition of cell growth incubated for 72 hrs by CellTiter96 Aqueous One Solution cell proliferation assay; type: functional, cell-based; conditions: DND41, 72 h
[22] = test system: HL-60; assay: Antiproliferative activity against human HL-60 cells assessed as inhibition of cell growth incubated for 72 hrs by CellTiter96 Aqueous One Solution cell proliferation assay; type: functional, cell-based; conditions: HL-60, 72 h
[23] = test system: K562; assay: Antiproliferative activity against human K562 cells assessed as inhibition of cell growth incubated for 72 hrs by CellTiter96 Aqueous One Solution cell proliferation assay; type: functional, cell-based; conditions: K562, 72 h
[24] = test system: Z-138; assay: Antiproliferative activity against human Z138 cells assessed as inhibition of cell growth incubated for 72 hrs by CellTiter96 Aqueous One Solution cell proliferation assay; type: functional, cell-based; conditions: Z-138, 72 h

| Structure (SMILES) | CC50 at 72 h [1] | CC50 [2] | CC50 at 72 h [3] | EC50 [4] | EC50 [5] | EC50 [6] | EC50 [7] | EC50 [8] | EC50 [9] | EC50 [10] | EC50 [11] | EC50 [12] | EC50 [13] | IC50 [18] | IC50 [19] | IC50 [20] | IC50 [21] | IC50 [22] | IC50 [23] | IC50 [24] | other results |
| --- | --- | --- | --- | --- | --- | --- | --- | --- | --- | --- | --- | --- | --- | --- | --- | --- | --- | --- | --- | --- | --- |
| Cc1ccc2oc(=O)c(-c3nc4cc(C5=NCCCN5)ccc4[nH]3)c(Cl)c2c1 | > 100 µM | 78.7 µM | 77.1 µM | > 100 µM | 74.2 µM | > 100 µM | > 100 µM | > 100 µM | > 100 µM | 64.1 µM | > 100 µM | > 100 µM | > 100 µM | > 100 µM | 71.9 µM | > 100 µM | 16.9 µM | 64.2 µM | > 100 µM | 48.1 µM | EC50 [14]: > 100 µM; IC50 [15]: 460 µM; IC50 [16]: 520 µM; Activity [17]: 47.8 mmol/mmol |
| Cc1ccc2oc(=O)c(-c3nc4cc(C5=NCCN5)ccc4[nH]3)c(Cl)c2c1 | 77 µM | < 0.8 µM | 10 µM | > 100 µM | > 100 µM | > 100 µM | > 100 µM | > 100 µM | > 100 µM | > 100 µM | > 100 µM | > 100 µM | > 100 µM | 9.1 µM | 10.2 µM | 31.7 µM | 5.8 µM | 21.5 µM | 9.9 µM | 6.4 µM | EC50 [14]: > 100 µM; IC50 [15]: 350 µM; IC50 [16]: 190 µM; Activity [17]: 47.1 mmol/mmol |
| NC(=O)c1ncn([C@@H]2O[C@H](CO)[C@@H](O)[C@H]2O)n1 [RIBAVIRIN] | > 250 µM | 8.9 µM | 67 µM | 82.6 µM | – | > 250 µM | 10.5 µM | 4 µM | 2.8 µM | 10.8 µM | – | > 250 µM | > 250 µM | – | – | – | – | – | – | – | – |
| CC(=O)N[C@H]1[C@H]([C@H](O)[C@H](O)CO)OC(C(=O)O)=C[C@@H]1NC(=N)N [ZANAMIVIR] | – | – | > 100 µM | – | – | – | 0.1 µM | 16.8 µM | 0.05 µM | – | – | – | – | – | – | – | – | – | – | – | – |
| O=c1oc2ccccc2c(Cl)c1-c1nc2cc(C3=NCCCN3)ccc2[nH]1 | 87.4 µM | 61.7 µM | 81.7 µM | > 100 µM | > 100 µM | > 100 µM | > 100 µM | > 100 µM | > 100 µM | > 100 µM | > 100 µM | > 100 µM | > 100 µM | > 100 µM | 69.2 µM | > 100 µM | 19.1 µM | 53.5 µM | > 100 µM | 44.5 µM | EC50 [14]: > 100 µM; IC50 [15]: 290 µM; IC50 [16]: 70 µM; Activity [17]: 38.3 mmol/mmol |
| COc1cc([C@@H]2c3cc4c(cc3[C@@H](O[C@@H]3O[C@@H]5CO[C@@H](C)O[C@H]5[C@H](O)[C@H]3O)[C@H]3COC(=O)[C@H]23)OCO4)cc(OC)c1O [ETOPOSIDE] | – | – | – | – | – | – | – | – | – | – | – | – | – | 0.43 µM | 1.45 µM | 3.65 µM | 2.8 µM | 0.42 µM | 1.77 µM | 0.85 µM | – |
| O=c1[nH]c(=O)n([C@H]2C[C@H](O)[C@@H](CO)O2)cc1/C=C/Br [BRIVUDINE] | > 100 µM | – | – | – | – | – | – | – | – | – | 0.05 µM | – | – | – | – | – | – | – | – | – | – |
| CCN(CC)c1ccc2cc(-c3nc4cc(C5=NCCCN5)ccc4[nH]3)c(=O)oc2c1 | > 100 µM | > 100 µM | 43.4 µM | > 100 µM | > 100 µM | > 100 µM | > 100 µM | > 100 µM | > 100 µM | 73.3 µM | > 100 µM | 72.6 µM | 77.7 µM | 97 µM | 66.7 µM | > 100 µM | 10.8 µM | 63.8 µM | 63.5 µM | 67.3 µM | EC50 [14]: > 100 µM; IC50 [15]: 110 µM; IC50 [16]: 610 µM; Activity [17]: 28.8 mmol/mmol |
